Assay results of several laboratories.
CDK17 with cyclin Y: Cyclin-dependent kinase 17, with cyclin Y (CDK17, Homo sapiens, UniProt Q00537)
CDK17: Cyclin-dependent kinase 17 (CDK17, Homo sapiens, UniProt Q00537)

For `O=C(Nc1cnn(-c2csc(C(=O)NC3COC3)c2)c1)Nc1c(F)cccc1Cl`, the remaining activity was 96% (CDK17 with cyclin Y; enzyme activity, inhibitor; 5 µM).
With `CCC1(CC)NC(=O)c2c(c3ccc(Cl)c(Cl)c3n2C)C1C#N` (stereo not drawn) the ΔTm was 0.7 °C (CDK17; thermal stability, DSF; 10 µM).
`c1ccc(CNc2nc(N3CCOc4ccccc43)nc3c2CCCC3)cc1` gave an inhibition of -12.4% (CDK17; target engagement in cells, inhibitor, chemoproteomics; 20 mM).
`Cc1sc(C(=O)NC2COC2)cc1-n1cc(NC(=O)Nc2c(F)cccc2Cl)cn1` gave a remaining activity of 102% (CDK17 with cyclin Y; enzyme activity, inhibitor; 10 µM).
With `Cn1c2c(Cl)c(Cl)ccc2c2cn[nH]c(=O)c21` the ΔTm was 0.5 °C (CDK17; thermal stability, DSF; 10 µM).
The remaining binding of `C[C@@H](c1cccc(C#N)c1)n1cc(Cl)cc(C(N)=O)c1=N` is reported as 84% (CDK17; cell-free assay, competition with immobilised ligand; 1 µM).
With `Cn1c2c(Cl)c(Cl)ccc2c2cc(N)[nH]c(=O)c21` the ΔTm was 0.6 °C (CDK17; thermal stability, DSF; 10 µM).
`CC(C)CC(=O)N1CCc2nc(-c3ccc(Br)cc3)nc(N(C)Cc3ccccc3)c2C1` has a remaining binding of 100% (CDK17; cell-free assay, competition with immobilised ligand; 0.1 µM).
With `C[C@@H]1CCN(c2nccc(-c3cnn4ncccc34)n2)C1` the remaining binding was 100% (CDK17; binding; 1 µM).
With `Cc1nccc(COC(=O)N2C[C@@H]3[C@@H](CNC(=O)c4ccc5[nH]nnc5c4)[C@@H]3C2)n1` the remaining binding was 90% (CDK17; cell-free assay, competition with immobilised ligand; 1 µM).
`CCN1CCC2(CC1)NC(=O)c1c(c3ccc(Cl)c(Cl)c3n1C)C2C#N` (racemic) gave a ΔTm of 0 °C (CDK17; thermal stability, DSF; 10 µM).
With `Cc1ccc(C(=O)Nc2ccc(CN3CCN(C)CC3)c(C(F)(F)F)c2)cc1C#Cc1cnc2cccnn12` the remaining activity was 7.6% (CDK17; enzyme activity, inhibitor; 23.5 nM).
